Results: ChEMBL document CHEMBL5512642, “Novel triterpenoid pyrones, phthalimides and phthalates are selectively cytotoxic in CCRF-CEM cancer cells - Synthesis, potency, and mitochondrial mechanism of action” (Eur J Med Chem, 2024)
Active and inactive are the calls of the source. No cut-off for these calls is given here.

What was measured:
CCRF-CEM [1] = assay: Induction of apoptosis in human CCRF-CEM cells assessed as late apoptotic cells at 5 time IC50 incubated for 24 hrs by Annexin V and propidium iodide staining based flow cytometry analysis (reference value: 0.5%); format: functional
HCT-116 = assay: Cytotoxicity against human HCT-116 cells assessed as reduction in cell viability incubated for 72 hrs by MTS assay; format: functional, cell-based; settings: HCT-116, 72 h
[2] = Stability in human plasma assessed as compound remaining measured 30 mins by RF-MS analysis; format: ADME, cell-free; settings: read-out: Stability
In short: (§1)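 Compounds incubated in human plasma in vitro for up to 2 h. Percent remaining sampled at 15, 30, 60 and 120 min. Run in triplicate.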

[3] = Metabolic stability in human liver microsomes assessed as compound remaining at measured at 30 mins in presence of NADPH by RF-MS analysis; format: ADME, Microsome; settings: read-out: Stability
In short: (§2)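 Human liver microsomes with NADPH cofactor to assess phase I oxidation. Compound remaining sampled at 15, 30 and 60 min; intrinsic clearance derived and categorized. Run in triplicate.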

[4] = Apparent permeability of the compound across apical to basolateral side in MDCK-MDR1 cells assessed as compound recovery at 10 uM incubated for 1 hr by RF-MS analysis; format: ADME, cell-based, Canis lupus familiaris; settings: dog, read-out: Activity
In short: (§3)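 Caco-2 and MDCK-MDR1 monolayers; transport measured in both directions, apical→basolateral and basolateral→apical. Efflux ratio taken from the two directions; ER > 2 counted as active efflux. Compound recovery reported. Cell-based permeability runs done in duplicate.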

CCRF-CEM [5] = assay: Induction of apoptosis in human CCRF-CEM cells assessed as viable cells at 5 time IC50 incubated for 24 hrs by Annexin V and propidium iodide staining based flow cytometry analysis (reference value: 98%); format: functional
[6] = Apparent permeability of the compound across apical to basolateral side in human Caco-2 cells assessed as compound recovery; format: ADME, cell-based; settings: read-out: Activity; in short: as §3
[7] = Metabolic stability in human liver microsomes assessed as compound remaining at measured at 60 mins in presence of NADPH by RF-MS analysis; format: ADME, Microsome; settings: read-out: Stability; in short: as §2
CCRF-CEM [8] = assay: Induction of apoptosis in human CCRF-CEM cells assessed as late apoptotic cells at 1 time IC50 incubated for 24 hrs by Annexin V and propidium iodide staining based flow cytometry analysis (reference value: 0.5%); format: functional
[9] = Efflux ratio of apparent permeability across basolateral to apical side over apical to basolateral side in MDCK-MDR1 cells; format: ADME, cell-based, Canis lupus familiaris; settings: dog; in short: as §3
CCRF-CEM [10] = assay: Induction of apoptosis in human CCRF-CEM cells assessed as early apoptotic cells at 5 time IC50 incubated for 24 hrs by Annexin V and propidium iodide staining based flow cytometry analysis (reference value: 1.4%); format: functional
[11] = Apparent permeability of the compound in human Caco-2 cells; format: ADME, cell-based; in short: as §3
A549 = assay: Cytotoxicity against human A549 cells assessed as reduction in cell viability incubated for 72 hrs by MTS assay; format: functional, cell-based; settings: A549, 72 h
CEM-DNR = assay: Cytotoxicity against human CEM-DNR cells assessed as reduction in cell viability incubated for 72 hrs by MTS assay; format: functional, cell-based
CCRF-CEM [12] = assay: Induction of apoptosis in human CCRF-CEM cells assessed as early apoptotic cells at 1 time IC50 incubated for 24 hrs by Annexin V and propidium iodide staining based flow cytometry analysis (reference value: 1.4%); format: functional
CCRF-CEM [13] = assay: Cytotoxicity against human CCRF-CEM cells assessed as reduction in cell viability incubated for 72 hrs by MTS assay; format: functional, cell-based
[14] = Cytotoxicity against human K562-Tax cells assessed as reduction in cell viability incubated for 72 hrs by MTS assay; format: functional, cell-based
[15] = Stability in human plasma assessed as compound remaining measured 15 mins by RF-MS analysis; format: ADME, cell-free; settings: read-out: Stability; in short: as §1
[16] = Stability in human plasma assessed as compound remaining measured 120 mins by RF-MS analysis; format: ADME, cell-free; settings: read-out: Stability; in short: as §1
[17] = Efflux ratio of apparent permeability across basolateral to apical side over apical to basolateral side in human Caco-2 cells; format: ADME, cell-based; in short: as §3
[18] = Cytotoxicity against human MRC5 cells assessed as reduction in cell viability incubated for 72 hrs by MTS assay; format: toxicity, cell-based
HCT 116 TP53(-/-) = assay: Cytotoxicity against human HCT116-p53-null cells assessed as reduction in cell viability incubated for 72 hrs by MTS assay; format: functional, cell-based
[19] = Cytotoxicity against human BJ cells assessed as reduction in cell viability incubated for 72 hrs by MTS assay; format: toxicity, cell-based
[20] = Metabolic stability in human liver microsomes assessed as compound remaining at measured at 15 mins in presence of NADPH by RF-MS analysis; format: ADME, Microsome; settings: read-out: Stability; in short: as §2
CCRF-CEM [21] = assay: Induction of apoptosis in human CCRF-CEM cells assessed as necrotic cells at 5 time IC50 incubated for 24 hrs by Annexin V and propidium iodide staining based flow cytometry analysis (reference value: 0.; format: functional
[22] = Plasma protein binding in human assessed as fraction bound at 10 uM by rapid equilibrium dialysis based RF-MS analysis; format: ADME, cell-free; settings: read-out: PPB (converted)
In short: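 Human plasma protein binding measured by equilibrium dialysis and reported as percent fraction bound. Run in triplicate.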

CCRF-CEM [23] = assay: Induction of apoptosis in human CCRF-CEM cells assessed as necrotic cells at 1 time IC50 incubated for 24 hrs by Annexin V and propidium iodide staining based flow cytometry analysis (reference value: 0.1%); format: functional
CCRF-CEM [24] = assay: Induction of apoptosis in human CCRF-CEM cells assessed as reduction in Bcl-2 expression at 5 time of IC50 incubated for 24 hrs by Western blot analysis; format: functional, cell-based
In short: (§4)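 Lysate 20 µg protein per lane on SDS-PAGE, transferred to nitrocellulose, blocked in 5% BSA/TBS-Tween. Probed overnight at 4 °C with anti-caspase-3, Bcl-2, Bcl-XL, β-actin, then HRP secondary 1 h. ECL chemiluminescence detection.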

CCRF-CEM [25] = assay: Antimitotic activity against human CCRF-CEM cells assessed as decrease in cell division at 5 times of IC50; format: functional, cell-based
In short: (§5)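 Mitotic fraction scored with the pH3 Ser10 marker and DNA synthesis with BrdU incorporation. For transcription, cells received a short BrU pulse after the 24 h pre-incubation. Read by flow cytometry against untreated cells.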

K562 = assay: Cytotoxicity against human K562 cells assessed as reduction in cell viability incubated for 72 hrs by MTS assay; format: functional, cell-based; settings: K562, 72 h
[26] = Apparent permeability of the compound in MDCK-MDR1 cells at 10 uM incubated for 1 hr by RF-MS analysis; format: ADME, cell-based, Canis lupus familiaris; settings: dog; in short: as §3
CCRF-CEM [27] = assay: Induction of apoptosis in human CCRF-CEM cells assessed as reduction in Bcl-XL expression at 5 time of IC50 incubated for 24 hrs by Western blot analysis; format: functional, cell-based; in short: as §4
U2OS = assay: Cytotoxicity against human U2OS cells assessed as reduction in cell viability incubated for 72 hrs by MTS assay; format: functional, cell-based
[28] = Stability in human plasma assessed as compound remaining measured 60 mins by RF-MS analysis; format: ADME, cell-free; settings: read-out: Stability; in short: as §1
CCRF-CEM [29] = assay: Induction of mitochondrial membrane potential loss in human CCRF-CEM cells assessed as cells with depolarized mitochondria (P2 gate) by measuring green fluorescence intensity at 1 time IC50 incubated for 24 hrs by JC-1 staining based flow cytometry (reference value: 2.1%)
CCRF-CEM [30] = assay: Induction of apoptosis in human CCRF-CEM cells assessed as viable cells at 1 time IC50 incubated for 24 hrs by Annexin V and propidium iodide staining based flow cytometry analysis (reference value: 98%); format: functional
CCRF-CEM [31] = assay: Induction of mitochondrial membrane potential loss in human CCRF-CEM cells assessed as cells with depolarized mitochondria (P2 gate) by measuring green fluorescence intensity at 5 time IC50 incubated for 24 hrs by JC-1 staining based flow cytometry (reference value: 2.1%)
CCRF-CEM [32] = assay: Antiproliferative activity against human CCRF-CEM cells assessed as inhibition of RNA synthesis at 5 time of IC50 by BrdU incorporation assay; format: functional, cell-based; settings: in the assay text read “BrU incorporation assay” for “BrdU incorporation assay”; in short: as §5
CCRF-CEM [33] = assay: Induction of apoptosis in human CCRF-CEM cells assessed as reduction in caspase-3 expression at 5 time of IC50 incubated for 24 hrs by Western blot analysis; format: functional, cell-based; in short: as §4

C=C(C)[C@@H]1CC[C@]2(C(=O)O)CC[C@]3(C)[C@H](CC[C@@H]4[C@@]5(C)Cc6c(C(F)(F)F)cc(C(=O)OC)c(C(=O)OC)c6C(C)(C)[C@@H]5CC[C@]43C)[C@@H]12
Activity (CCRF-CEM [1]): 4.2%
IC50 (HCT-116): 23 µM
remaining at 0.5 h [2]: 96.7%
remaining at 0.5 h [3]: 102%
recovery at 1 h, 10 µM [4]: 71.2%
Activity (CCRF-CEM [5]): 87.3%
recovery [6]: 75.8%
remaining at 1 h [7]: 76%
Activity (CCRF-CEM [8]): 2.8%
efflux ratio [9]: 6.95
Activity (CCRF-CEM [10]): 8.5%
Papp [11]: 1.73 ×10⁻⁶ cm/s
IC50 (A549): 18 µM
IC50 (CEM-DNR): > 50 µM
Activity (CCRF-CEM [12]): 4.3%
IC50 (CCRF-CEM [13]): 3.8 µM
IC50 [14]: > 50 µM
remaining at 0.25 h [15]: 103%
remaining at 2 h [16]: 93.8%
efflux ratio [17]: 5.62
IC50 at 72 h [18]: > 50 µM
IC50 (HCT 116 TP53(-/-)): 13 µM
IC50 at 72 h [19]: > 50 µM
remaining at 0.25 h [20]: 91%
Activity (CCRF-CEM [21]): 0%
fraction unbound at 10 µM [22]: 0.184
Activity (CCRF-CEM [23]): 0%
Activity (CCRF-CEM [24]): Active
Activity (CCRF-CEM [25]): Active
IC50 (K562): 18 µM
Papp at 1 h, 10 µM [26]: 4.46 ×10⁻⁶ cm/s
Activity (CCRF-CEM [27]): Active
IC50 (U2OS): 17 µM
remaining at 1 h [28]: 96.2%
Activity (CCRF-CEM [29]): 2.4%
Activity (CCRF-CEM [30]): 92.9%
Activity (CCRF-CEM [31]): 38.1%

C=C(C)[C@@H]1CC[C@]2(C(=O)O)CC[C@]3(C)[C@H](CC[C@@H]4[C@@]5(C)Cc6c(C(F)(F)F)cc(=O)oc6C(C)(C)[C@@H]5CC[C@]43C)[C@@H]12
Activity (CCRF-CEM [1]): 31.5%
IC50 (HCT-116): 13 µM
remaining at 0.5 h [2]: 99.2%
remaining at 0.5 h [3]: 86%
recovery at 1 h, 10 µM [4]: 70.7%
Activity (CCRF-CEM [5]): 51.2%
recovery [6]: 104%
remaining at 1 h [7]: 70%
Activity (CCRF-CEM [8]): 3.7%
efflux ratio [9]: 26
Activity (CCRF-CEM [10]): 17.3%
Papp [11]: 0.04 ×10⁻⁶ cm/s
IC50 (A549): 16 µM
IC50 (CEM-DNR): 7.8 µM
Activity (CCRF-CEM [12]): 5.3%
IC50 (CCRF-CEM [13]): 4 µM
IC50 [14]: 10 µM
remaining at 0.25 h [15]: 99.9%
remaining at 2 h [16]: 93.6%
efflux ratio [17]: 28.4
IC50 at 72 h [18]: 28 µM
Activity (CCRF-CEM [32]): Active
IC50 (HCT 116 TP53(-/-)): 15 µM
IC50 at 72 h [19]: > 50 µM
remaining at 0.25 h [20]: 100%
Activity (CCRF-CEM [21]): 0%
fraction unbound at 10 µM [22]: 0.135
Activity (CCRF-CEM [23]): 0.1%
Activity (CCRF-CEM [24]): Active
Activity (CCRF-CEM [25]): Active
IC50 (K562): 22 µM
Papp at 1 h, 10 µM [26]: 0.14 ×10⁻⁶ cm/s
Activity (CCRF-CEM [27]): Active
IC50 (U2OS): 18 µM
Activity (CCRF-CEM [33]): Active
remaining at 1 h [28]: 102%
Activity (CCRF-CEM [29]): 4.4%
Activity (CCRF-CEM [30]): 90.9%
Activity (CCRF-CEM [31]): 30.2%
